These results are taken from ChEMBL document CHEMBL1144395, “Design and synthesis of potent pyridazine inhibitors of p38 MAP kinase” (Bioorg Med Chem Lett, 2005).

Assay [1] can be described thus: Inhibitory activity against mitogen-activated protein kinase p38. Further details: species or system Homo sapiens.
The nature of assay [2]: Inhibitory activity against c-Jun N-terminal kinase 3 (JNK3). Further details: species or system Homo sapiens.
For another assay, the system named is THP-1. The experiment in a line: Inhibitory concentration against TNF-alpha production in THP-1 cells. The class given is functional, cell-based. The conditions noted are these: Homo sapiens.
The test system of a further assay is Cell line. The experiment in a line: Inhibitory concentration against LPS-induced release of TNF-alpha in human whole blood. The class given is functional, cell-based.
The species named for the next assay is Rattus norvegicus. The experiment in a line: Effective dose against rat collagen-induced arthritis (CIA) model. It is filed as functional.
The next assay is filed under the species Mus musculus. The experiment in a line: Effective dose against murine LPS challenge model. It is filed as functional. The essentials: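 Oral dosing to BALB/c mice (n = 5) 1 h before intravenous LPS ([…]); blood taken 90 min after LPS, serum TNF-α measured by ELISA; % inhibition = [(vehicle control − compound)/(vehicle control)] × 100; ED50 derived from this inhibition.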

A word on the Ki: it is the equilibrium dissociation constant of an inhibitor or competing ligand from its target. What is called IC50 is the concentration at which inhibition is half-maximal. Read a high IC50 as weaker potency in that assay. Take `O=C(CO)N[C@H](CNc1cc(-c2ccncc2)c(-c2cccc3ccccc23)nn1)Cc1ccccc1`: the results for the inhibition constant Ki in assay [1] and in assay [2] were 65.9 nM and 211 nM, respectively. This compound also displayed an IC50 with THP-1 of 661 nM.

Consider `CC(C)C[C@H]1CN(c2cc(-c3ccncc3)c(-c3cccc4ccccc34)nn2)CCN1`, for which the IC50 in the assay with Cell line came out at 547 nM; in the assay with THP-1 it was 63.6 nM. The Ki was determined as 29.7 nM in assay [1] and 650 nM in assay [2].

As to `O=C(CNc1nccc(-c2cc(C3CCNCC3)nnc2-c2cccc(C(F)(F)F)c2)n1)c1ccccc1`, the results for the Ki in assay [1] and in assay [2] were 709 nM and greater than 10000 nM, respectively. For the same compound, the IC50 in the assay on THP-1 is 1290 nM.

Turning to `CC(Nc1nccc(-c2cc(C3CCNCC3)nnc2-c2cccc(C(F)(F)F)c2)n1)c1ccc(F)cc1` (centres undefined), the Ki in assay [1] was 10.2 nM; in assay [2], greater than 10000 nM. The compound also yielded an IC50 in the assay with THP-1 of 93.4 nM.

As to `c1ccc(C[C@@H](CNc2cc(-c3ccncc3)c(-c3cccc4ccccc34)nn2)N2CCCC2)cc1`, the values for the Ki in assay [1] and in assay [2] were 9.2 nM and 81.5 nM, respectively. For the same compound, the IC50 with THP-1 turned out to be 5.5 nM.

As for `CC(N)(CNc1cc(-c2ccncn2)c(-c2cccc(C(F)(F)F)c2)nn1)Cc1ccccc1` (centres undefined), the Ki is 179 nM in assay [1] and greater than 10000 nM in assay [2]. Moreover, the IC50 with THP-1 was found to be 251 nM.

`O=C(CNc1nccc(-c2cc(C3CCNCC3)nnc2-c2cccc(C(F)(F)F)c2)n1)c1ccc(F)cc1`: the Ki in assay [1] was 1770 nM; in assay [2], greater than 10000 nM. The same compound returned an IC50 in the assay with THP-1 of 1240 nM.

One may read the ED50 as the midpoint of the dose-response relation. Take `c1ccc(C[C@H]2CN(c3cc(-c4ccncc4)c(-c4cccc5ccccc45)nn3)CCN2)cc1`: the values for the IC50 in the assay with Cell line and with THP-1 were 240 nM and 67.6 nM, respectively. Further, the inhibitory constant (Ki) worked out at 7.3 nM in assay [1] and 160 nM in assay [2]. In addition, the results for the ED50 in the assay filed under Rattus norvegicus and in the assay filed under Mus musculus were 2.7 mg/kg and 1.28 mg/kg, respectively.

For `N[C@H](CNc1cc(-c2ccncn2)c(-c2cccc(C(F)(F)F)c2)nn1)Cc1ccccc1`, the IC50 turned out to be 1830 nM in the assay on Cell line and 40.2 nM in the assay on THP-1. Also, the Ki was 56.2 nM in assay [1] and greater than 10000 nM in assay [2].

Turning to `C[C@H](Nc1cc(-c2cc(C3CCNCC3)nnc2-c2cccc(C(F)(F)F)c2)ccn1)c1ccccc1`, the IC50 with Cell line is 5850 nM; with THP-1, 21.5 nM. Moreover, the Ki worked out at 2.1 nM in assay [1] and 2970 nM in assay [2].

Consider `O=C(CO)N1CCN(c2cc(-c3ccncc3)c(-c3cccc4ccccc34)nn2)C[C@@H]1Cc1ccccc1`, for which the figures for the Ki in assay [1] and in assay [2] were 31.8 nM and 72.5 nM, respectively. Moreover, in the assay with THP-1, the IC50 was 552 nM.

In the case of `C[C@H](Nc1nccc(-c2cc(C3CCNCC3)nnc2-c2cccc(C(F)(F)F)c2)n1)c1ccccc1`, the IC50 with Cell line is 1560 nM; in the assay on THP-1, 5.3 nM. Besides, the Ki worked out at 1.6 nM in assay [1] and 1580 nM in assay [2].

As to `N[C@H](CNc1cc(-c2ccncc2)c(-c2cccc3ccccc23)nn1)Cc1ccc(F)cc1`, the IC50 turned out to be 948 nM with Cell line and 92.2 nM in the assay on THP-1. The Ki in assay [1] is 1.8 nM; in assay [2] it was 1060 nM.

On to `CC(C)N[C@H](CNc1cc(-c2ccncc2)c(-c2cccc3ccccc23)nn1)Cc1ccccc1`, for which the Ki in assay [1] was 20.4 nM; in assay [2] it was 598 nM. The compound further came in with an IC50 in the assay with THP-1 of 110 nM.

As to `N[C@H](CNc1cc(-c2ccncc2)c(-c2cccc3ccccc23)nn1)Cc1ccccc1`, the figures for the IC50 with Cell line and in the assay with THP-1 were 165 nM and 50.1 nM, respectively. Also, the results for the inhibitory constant (Ki) in assay [1] and in assay [2] were 7 nM and 735 nM, respectively.
